Here are results for 40 compounds from ChEMBL document CHEMBL3822427, “An evaluation of Minor Groove Binders as anti-lung cancer therapeutics” (Bioorg Med Chem Lett, 2016).

Molecules are shown by their SMILES. Active and inactive are the calls of the source. The rule behind the calls is not given here.

System in one series: not listed separately
Description: Antiproliferative activity against mouse B16-F10-Luc-G5 cells assessed as cell growth inhibition measured after 24 hrs by luciferase gene assay. The format is functional, cell-based.
Settings: not given
Summed up:
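Luciferase-expressing murine melanoma cells exposed to a concentration series, with gemcitabine as positive control. Growth read by bioluminescence. IC50 is the mean of three experiments, each with three replicates per concentration, reported ± SD.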
Turning to `Cn1cc(NC(=O)c2cc(NC(=O)c3ccc(/C=C/c4ccc(C(F)(F)F)cc4)cc3)cn2C)cc1C(=O)NCCN1CCOCC1`, the IC50 – broadly, the concentration that inhibits the measured activity by half – stood at 0.16 µM.
On the same count and under the same terms, the figure for `Nc1ccn([C@@H]2O[C@H](CO)[C@@H](O)C2(F)F)c(=O)n1` [GEMCITABINE] is 11 µM; for `COc1cccc(/C=C/c2ccc(C(=O)Nc3cc(C(=O)NCCN4CCOCC4)n(C)c3)cc2)c1` it is 0.81 µM.
Same read-out and setting: the figure for `COc1cccc(/C=C/c2ccc(C(=O)Nc3cc(C(=O)Nc4cc(C(=O)NCCN5CCOCC5)n(C(C)C)c4)n(C)c3)cc2)c1` is 1.1 µM; for `CC(C)n1cc(NC(=O)c2cc(NC(=O)c3ccc(/C=C/c4ccc(C(F)(F)F)cc4)cc3)cn2C)cc1C(=O)NCCN1CCOCC1` it is 2.16 µM; for `COc1ccc(/C=C/c2ccc(C(=O)Nc3cc(C(=O)Nc4cc(C(=O)NCCN5CCOCC5)n(C(C)C)c4)n(C)c3)cn2)cc1` it is 0.81 µM.

System in another series: not listed separately
Description: (§1) Antiproliferative activity against mouse B16-F10-Luc-G5 cells assessed as cell growth inhibition at 15.36 ug/ml measured after 24 hrs by luciferase gene assay relative to DMSO control. It counts as functional. Particulars: read-out: GI.
As to `COc1cccc(C(=N)Nc2cc(C(=O)Nc3cc(C(=O)Nc4nc(C(=O)NCCCN(C)C)c(CCC(C)C)s4)n(C)c3)n(C)c2)c1`, the inhibition of growth at 15.36 µg/mL came out at 34%.
Same read-out and setting: the result for `COc1cccc(/C=C/c2ccc(C(=O)Nc3cc(C(=O)Nc4cc(C(=O)NCCC(=N)N)n(C)c4)n(C)c3)cc2)c1` reads 67%; that for `COc1cccc(/C=C/c2ccc(C(=O)Nc3cc(C(=O)N4CCN(C)CC4)n(C)c3)cc2)c1`, 76%; that for `COc1ccc(/C=C/c2ccc(C(=O)Nc3cc(C(=O)Nc4cc(C(=O)NCCN5CCOCC5)n(C)c4)n(C)c3)cn2)cc1`, 44%.
For `CSc1ccc(/C=C/c2ccc3cc(C(=O)Nc4cc(C(=O)Nc5cc(C(=O)NCCN6CCOCC6)n(C)c5)n(C)c4)ccc3n2)cc1`, the inhibition of growth at 15.36 µg/mL stood at 19%.
Same read-out and setting: the result for `CC(C)c1nc(N)sc1C(=O)Nc1cc(C(=O)Nc2cc(C(=O)NCCN3CCOCC3)n(C)c2)n(C)c1` reads 57%; that for `COc1cccc(C(=N)Nc2cc(C(=O)Nc3cc(C(=O)Nc4nc(C(=O)NCCCN(C)C)c(C(C)C)s4)n(C)c3)n(C)c2)c1`, 34%; that for `Cn1cc(NC(=O)c2cc(NC(=O)c3ccc(/C=C/c4cccc(F)c4)cc3)cn2C)cc1C(=O)NCCN1CCOCC1`, 46%.
With `Cn1cc(NC(=O)c2cc(NC(=O)c3ccc(/C=C/c4ccc5nsnc5c4)cc3)cn2C)cc1C(=O)NCCN1CCOCC1`, the inhibition of growth at 15.36 µg/mL was determined as 37%.
On the same count and under the same terms, the result for `CC(C)c1sc(N)nc1C(=O)Nc1cc(C(=O)NCCN2CCOCC2)n(C)c1` reads 2.2%; that for `COc1ccc(/C=C/c2ccc(C(=O)Nc3cc(C(=O)N4CCN(C)CC4)n(C)c3)cn2)cc1`, 59%; that for `CCC(C)n1cc(NC(=O)c2cc(NC(=O)c3ccc(/C=C/c4ccc(OC)cc4)nc3)cn2C)cc1C(=O)NCCN1CCOCC1` (stereo not drawn), 84%.
The same measure, in the same setting: the figure for `Cn1cc(NC(=O)c2cc(NC(=O)c3ccc(/C=C/c4ccc(C(F)(F)F)cc4)cc3)cn2C)cc1C(=O)NCCN1CCOCC1` is 77%.
As for `Cc1sc(NC(=O)c2ccc3c(c2)C(=O)c2ccccc2C3=O)cc1C(=O)Nc1cc(C(=O)Nc2cc(C(=O)NCCCN(C)C)n(C)c2)n(CCC(C)C)c1`, the inhibition of growth at 15.36 µg/mL worked out at 40%.
Consider `CCC(C)n1cc(NC(=O)c2ccc(/C=C/c3ccc(OC)cc3)nc2)cc1C(=O)Nc1cc(C(=O)NCCN2CCOCC2)n(C)c1` (stereo not drawn), for which the inhibition of growth at 15.36 µg/mL came to 84%.
Same read-out and setting: the figure for `COc1ccc(/C=C/c2ccc(C(=O)Nc3cc(C(=O)Nc4cc(C(=O)NCCN5CCOCC5)n(C)c4)n(C(C)C)c3)cn2)cc1` is 85%; for `COc1cccc(/C=C/c2ccc(C(=O)Nc3cc(C(=O)NCCN4CCOCC4)n(C)c3)cc2)c1` it is 55%; for `Cn1cc(NC(=O)c2cc(NC(=O)c3ccc(/C=C/c4ccc5nonc5c4)cc3)cn2C)cc1C(=O)NCCN1CCOCC1` it is 30.9%.
Same read-out and setting: the result for `COc1cccc(/C=C/c2ccc(C(=O)Nc3cc(C(=O)Nc4cc(C(=O)NCCN5CCOCC5)n(C(C)C)c4)n(C)c3)cc2)c1` reads 88%; that for `Cn1cc(NC(=O)c2ccc(/C=C/c3cnc4ccccc4c3)cc2)cc1C(=O)NCCN1CCOCC1`, 72%; that for `COc1cccc(C(=N)Nc2ccc(C(=O)Nc3cc(C(=O)Nc4cc(C(=O)NCCN5CCOCC5)n(C)c4)n(C)c3)cc2)c1`, 77%.
Still for that read-out and setting: the result for `COc1ccc(/C=C/c2ccc(C(=O)Nc3cc(C(=O)Nc4cc(C(=O)NCCN5CCOCC5)n(C(C)C)c4)n(C)c3)cn2)cc1` reads 83%; that for `CC(C)n1cc(NC(=O)c2cc(NC(=O)c3cnc(Cl)c(Cl)c3)cn2C)cc1C(=O)Nc1cc(C(=O)NCCCN(C)C)n(C)c1`, 16.1%.

The species named for another series is Mus musculus. The series is described as §1. It counts as functional.
Settings: not given
For the compound `COc1cccc(/C=C/c2ccc(C(=O)Nc3cc(C(=O)Nc4cc(C(=O)NCCN5CCOCC5)n(C)c4)n(C)c3)cc2)c1`, the “growth inhibition (GI)” value was “inactive”.
On the same count and under the same terms, the entry for `Cn1cc(NC(=O)c2cc(NC(=O)c3ccc(/C=C/c4cccc(C(F)(F)F)c4)nc3)cn2C)cc1C(=O)NCCN1CCOCC1` is “inactive”; for `COc1cccc(C(=O)Nc2nc(C(=O)Nc3cc(C(=O)Nc4cc(C(=O)NCCCN(C)C)n(C)c4)n(C)c3)c(C(C)C)s2)c1` it is “inactive”; for `COc1ccc(/C=C(/C(=O)Nc2cc(C(=O)Nc3cc(C(=O)NCCCN(C)C)n(C)c3)n(C)c2)c2ccc(OC)cc2)cc1` it is “inactive”.
As to `Cn1cc(NC(=O)c2cc(NC(=O)c3ccc(/C=C/c4ccc(F)cc4)cc3)cn2C)cc1C(=O)NCCN1CCOCC1`, the “growth inhibition (GI)” value is “inactive”.
Same read-out and setting: the entry for `CC(=N)Nc1cc(C(=O)Nc2cc(C(=O)Nc3nc(C(=O)NCCCN(C)C)c(CCC(C)C)s3)n(C)c2)n(C)c1` is “inactive”.
Regarding `CC(C)n1cc(NC(=O)c2cc(NC(=O)c3cnc4ccccc4n3)cn2C)cc1C(=O)Nc1cc(C(=O)NCCCN(C)C)n(C)c1`, the “growth inhibition (GI)” value is “inactive”.
As for `Cn1cc(NC(=O)c2cc(NC(=O)c3cc(NC(=O)c4ccc(Cl)cc4Cl)cn3C)cn2C)cc1C(=O)NCCCN1CCOCC1`, the “growth inhibition (GI)” value is “inactive”.
Same read-out and setting: the result for `COc1cccc(C(=N)Nc2cc(C(=O)Nc3cc(C(=O)Nc4cc(C(=O)NCCCN5CCOCC5)n(C)c4)n(C)c3)n(C)c2)c1` reads “inactive”.
On the same count and under the same terms, the entry for `CC(C)CCc1sc(NC(=O)c2cc(NC(=O)c3ccc(/C=C/c4cc5ccccc5nc4Cl)cc3)cn2C)nc1C(=O)NCCN1CCOCC1` is “inactive”; for `CC(=O)Nc1cc(C(=O)Nc2cc(C(=O)Nc3cc(C(=O)Nc4cc(C(=O)NCCCN(C)C)n(C)c4)n(CCC(C)C)c3)n(C)c2)n(C)c1` it is “inactive”.
Same read-out and setting: the result for `CC(=N)Nc1cc(C(=O)Nc2cc(C(=O)Nc3cc(C(=O)NCCCN(C)C)n(C)c3)n(C)c2)n(C)c1` reads “inactive”; that for `CC(=O)Nc1cc(C(=O)Nc2cc(C(=O)Nc3cc(C(=O)NCCCN(C)C)n(C)c3)n(C)c2)c(C)s1`, “inactive”.

System in a further series: not listed separately
Description: Potency index, ratio of gemcitabine IC50 to compound IC50 for mouse B16-F10-Luc-G5 cells. It counts as functional.
Settings: not given
Turning to `Cn1cc(NC(=O)c2cc(NC(=O)c3ccc(/C=C/c4ccc(C(F)(F)F)cc4)cc3)cn2C)cc1C(=O)NCCN1CCOCC1`, the “Ratio IC50” value is 70.

System in a further series: not listed separately
In words: Drug internalization in nucleus of mouse B16-F0-luc cells at 3 and 30 ug/ml measured after 1 hr by DAPI staining based fluorescence microscopic analysis. The format is ADME.
Settings: not given
Take `CN(C)c1ccc(/C=C/c2ccc(C(=O)Nc3cc(C(=O)Nc4cc(C(=O)NCCN5CCOCC5)n(C)c4)n(C)c3)cn2)cc1`: the Drug uptake entry is given as “Dose-dependent effect”.

The test system of another series is Hepatocyte. Description: Cellular uptake in rat hepatocytes at 7.5 uM measured after 24 hrs by fluorescence analysis. It counts as ADME, cell-based.
Settings: not given
Summed up: (§2)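 Primary hepatocyte monolayers exposed to 7.5µM compound over 24 h, with DMSO control. Uptake checked by fluorescence microscopy using red, green and blue filter settings. Morphology assessed by phase contrast with a x20 wet lens, including images at 60 min.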
Turning to `Cn1cc(NC(=O)c2cc(NC(=O)c3ccc(/C=C/c4ccc(C(F)(F)F)cc4)cc3)cn2C)cc1C(=O)NCCN1CCOCC1`, the Drug uptake result is given as “Not Active”.

For another series, the system named is Hepatocyte. Description: Cytotoxicity against rat hepatocytes assessed as change in cell morphology at 7.5 uM measured up to 24 hrs by phase contrast microscopic analysis. The format is cell-based.
Settings: not given
Put shortly:
as §2
Consider `Cn1cc(NC(=O)c2cc(NC(=O)c3ccc(/C=C/c4ccc(C(F)(F)F)cc4)cc3)cn2C)cc1C(=O)NCCN1CCOCC1`, for which the Activity result was “Non-toxic”.

The subject of a further series is Hepatocyte. Description: Cytotoxicity against rat hepatocytes assessed as reduction in cell viability at 7.5 uM measured up to 24 hrs. The format is cell-based.
Settings: not given
Turning to `Cn1cc(NC(=O)c2cc(NC(=O)c3ccc(/C=C/c4ccc(C(F)(F)F)cc4)cc3)cn2C)cc1C(=O)NCCN1CCOCC1`, the Activity entry is given as “Non-toxic”.

System in the next series: not listed separately
In words: Drug internalization in nucleus of mouse B16-F0-luc cells at 250 uM measured after 1 hr by DAPI staining based fluorescence microscopic analysis. The format is ADME.
Settings: not given
Summed up: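 B16-F0-luc mouse melanoma cells exposed to the fluorescent S-MGB probe at two concentrations for 1 hr, with DMSO-only and Hoechst 33342 nuclear-stain controls. Examined live on an inverted fluorescence microscope (x20 objective) under brightfield and UV or DAPI filter sets. Nuclear localisation judged by overlaying fluorescence on brightfield images. Two experiments with separately prepared cells.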
Turning to `CCOc1ccc(-c2nc3cc(-c4nc5cc(N6CCN(C)CC6)ccc5[nH]4)ccc3[nH]2)cc1.Cl.Cl.Cl`, the Drug uptake result is given as “Active”.
